Test results published in ChEMBL document CHEMBL4339222, “Covalent Inhibitors of Plasmodium falciparum Glyceraldehyde 3-Phosphate Dehydrogenase with Antimalarial Activity in Vitro” (ACS Med Chem Lett, 2019).
pIC50: −log10 of the molar value. Active and inactive are the calls of the source. The rule behind the calls is not given here.

Key:
Plasmodium falciparum [1] = assay: Antimalarial activity against CQ-susceptible Plasmodium falciparum D10 infected in human type A-positive red blood cells assessed as inhibition of parasite growth incubated for 72 hrs by spectrophotometry based parasite lactate dehydrogenase assay; assay type: functional, organism-based; settings: for pIC50: Plasmodium falciparum, D10, 72 h, read-out: IC50
Procedure, shortened: (§1)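 pLDH assay on P. falciparum D10 and W2 blood-stage cultures exposed to compound for 72 h; chloroquine run as control. IC50 values are the mean of three separate experiments, each done in duplicate, with SD.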

[2] = Selectivity index, ratio of IC50 for human HMEC1 cells to IC50 for antimalarial activity against CQ-resistant Plasmodium falciparum W2 infected in human type A-positive red blood cells; assay type: toxicity; settings: read-out: Ratio IC50
Procedure, shortened: (§2)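 SI taken as HMEC-1 IC50 divided by antiplasmodial IC50. […] Each value is the mean of three experiments done in duplicate, with SD.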

HMEC-1 = assay: Cytotoxicity in human HMEC1 cells assessed as reduction in cell viability incubated for 72 hrs by MTT assay; assay type: cell-based; settings: HMEC-1, 72 h
Procedure, shortened: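 Human endothelial HMEC-1 cells exposed to compound for 72 h, then viability read by MTT (tetrazolium reduction) assay. Values are the mean ± SD of three separate experiments, each run in duplicate.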

Plasmodium falciparum [3] = assay: Antimalarial activity against CQ-resistant Plasmodium falciparum W2 infected in human type A-positive red blood cells assessed as inhibition of parasite growth incubated for 72 hrs by spectrophotometry based parasite lactate dehydrogenase assay; assay type: functional, organism-based; settings: for pIC50: Plasmodium falciparum, W2, 72 h, read-out: IC50; procedure, shortened: as §1
[4] = Selectivity index, ratio of IC50 for human HMEC1 cells to IC50 for antimalarial activity against CQ-susceptible Plasmodium falciparum D10 infected in human type A-positive red blood cells; assay type: toxicity; settings: read-out: Ratio IC50; procedure, shortened: as §2
Plasmodium falciparum [5] = assay: Inhibition of recombinant His-tagged Plasmodium falciparum GAPDH expressed in Escherichia coli assessed as reduction in NADH formation by measuring Kinact/Ki ratio in presence of NAD+, DL-glyceraldehyde 3-phosphate and GAPDH by spectrophotometry based Ferdinand assay

## N[C@H](C(=O)NCCc1ccccc1)[C@@H]1CC(Br)=NO1
Plasmodium falciparum [1]
  pIC50: 6.55
[2]
  selectivity ratio: > 400
HMEC-1
  pIC50: < 4.00
Plasmodium falciparum [3]
  pIC50: 6.60
[4]
  selectivity ratio: > 357
Plasmodium falciparum [5]
  Ratio: 0.4 s⁻¹ M⁻¹

## N[C@H](CSCc1ccccc1)[C@@H]1CC(Br)=NO1
Plasmodium falciparum [1]
  IC50: Not Active
Plasmodium falciparum [3]
  IC50: Not Active
Plasmodium falciparum [5]
  Ratio: 1.6 s⁻¹ M⁻¹

## N[C@H](C(=O)NCc1ccc([N+](=O)[O-])cc1)[C@@H]1CC(Br)=NO1
Plasmodium falciparum [1]
  pIC50: 6.10
[2]
  selectivity ratio: 50.1
HMEC-1
  pIC50: 4.44
Plasmodium falciparum [3]
  pIC50: 6.14
[4]
  selectivity ratio: 45.7
Plasmodium falciparum [5]
  Ratio: 1.9 s⁻¹ M⁻¹

## N[C@H](C(=O)NCc1ccccc1)[C@@H]1CC(Br)=NO1
Plasmodium falciparum [1]
  pIC50: 6.44
[2]
  selectivity ratio: 31
HMEC-1
  pIC50: 4.83
Plasmodium falciparum [3]
  pIC50: 6.32
[4]
  selectivity ratio: 41.4
Plasmodium falciparum [5]
  Ratio: 0.6 s⁻¹ M⁻¹

## N[C@H](CS(=O)(=O)Cc1ccccc1)[C@H]1CC(Br)=NO1
Plasmodium falciparum [1]
  IC50: Not Active
Plasmodium falciparum [3]
  IC50: Not Active
Plasmodium falciparum [5]
  Ratio: 1.6 s⁻¹ M⁻¹

## N[C@H](C(=O)O)[C@@H]1CC(Br)=NO1
Plasmodium falciparum [1]
  pIC50: 6.46
[2]
  selectivity ratio: 57.9
HMEC-1
  pIC50: 4.71
Plasmodium falciparum [3]
  pIC50: 6.47
[4]
  selectivity ratio: 56.3
Plasmodium falciparum [5]
  Ratio: 0.7 s⁻¹ M⁻¹

## N[C@H](CSCc1ccccc1)[C@H]1CC(Br)=NO1
Plasmodium falciparum [1]
  IC50: Not Active
Plasmodium falciparum [3]
  IC50: Not Active
Plasmodium falciparum [5]
  Ratio: 0.2 s⁻¹ M⁻¹

## N[C@H](C(=O)OCc1ccccc1)[C@@H]1CC(Br)=NO1
Plasmodium falciparum [1]
  pIC50: 6.43
[2]
  selectivity ratio: > 250
HMEC-1
  pIC50: < 4.19
Plasmodium falciparum [3]
  pIC50: 6.59
[4]
  selectivity ratio: > 176
Plasmodium falciparum [5]
  Ratio: 6.6 s⁻¹ M⁻¹

## N[C@H](COCc1ccccc1)[C@@H]1CC(Br)=NO1
Plasmodium falciparum [1]
  IC50: Not Active
Plasmodium falciparum [3]
  IC50: Not Active
Plasmodium falciparum [5]
  Ratio: 2.6 s⁻¹ M⁻¹

## CCN(CC)CCCC(C)Nc1ccnc2cc(Cl)ccc12 (configuration not stated) [CHLOROQUINE]
HMEC-1
  pIC50: < 4.40

## N[C@H](C(=O)NCc1ccc(F)cc1)[C@@H]1CC(Br)=NO1
Plasmodium falciparum [5]
  Ratio: inactive

## N[C@H](CS(=O)(=O)Cc1ccccc1)[C@@H]1CC(Br)=NO1
Plasmodium falciparum [5]
  Ratio: inactive

## COc1ccc(CNC(=O)[C@@H](N)[C@@H]2CC(Br)=NO2)cc1
Plasmodium falciparum [5]
  Ratio: inactive

## COC(=O)[C@@H](N)[C@@H]1CC(Br)=NO1
Plasmodium falciparum [1]
  pIC50: 6.10
[2]
  selectivity ratio: 39.5
HMEC-1
  pIC50: 4.46
Plasmodium falciparum [3]
  pIC50: 6.06
[4]
  selectivity ratio: 44
Plasmodium falciparum [5]
  Ratio: 10.7 s⁻¹ M⁻¹
